Source: ChEMBL document CHEMBL3244403, “Cholecystokinin (pancreozymin). 4. Synthesis and properties of a biologically active analogue of the C-terminal heptapeptide with epsilon-hydroxynorleucine sulfate replacing tyrosine sulfate” (J Med Chem, 1978)
Calls of active or inactive are those of the source. No cut-off for these calls is given here. Starred links: 1 amine or outer side, 2 acyl side, 3 side chain; linkers in the order of their positions; H or OH if unused. Non-standard residues stand in square brackets, D forms with d. Residues, ends and D or L forms follow the SMILES beside them. *: point of attachment. X1 = O=C([C@H](CCCCOS(=O)(=O)O)N[*:1])[*:2]; sY = N[C@@H](Cc1ccc(OS(=O)(=O)O)cc1)C(=O)O; Boc = CC(C)(C)OC(=O)*

Columns and labels:
Cavia porcellus [1] = organism: Cavia porcellus; assay: Agonist activity at cholecystokinin receptor in NIH guinea pig assessed as gall bladder contraction at 7 to 1900 ng by in situ assay; assay type: tissue-based
Outline: (§1)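 Guinea pig gall bladder in situ (Ljungberg method), contraction recorded via strain gauge transducer after injection. Peptides first dissolved at 10 μg/mL in physiological saline containing 1 mg/mL NaHCO3 and 1 mg/mL L-cysteine. Response compared with injected standard cholecystokinin in Ivy dog units.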

Cavia porcellus [2] = organism: Cavia porcellus; assay: Agonist activity at cholecystokinin receptor in NIH guinea pig pancreatic acinar cells assessed as induction of amylase secretion
Outline: (§2)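 Guinea pig pancreas collagenase-dispersed acini in 100% O2-gassed Hepes buffer pH 7.4 containing 0.5 mM calcium and 5 mM theophylline. Amylase in supernatant assayed in duplicate with Phedabas reagent. Release expressed as % of total cellular amylase appearing in medium during incubation. CCK-(26-33) used as reference.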

Cavia porcellus [3] = organism: Cavia porcellus; assay: Agonist activity at cholecystokinin receptor in NIH guinea pig pancreatic acinar cells assessed as induction of amylase secretion at 0.03 to 0.3 nM; outline: as §2
Cavia porcellus [4] = organism: Cavia porcellus; assay: Agonist activity at cholecystokinin receptor in NIH guinea pig assessed as gall bladder contraction at 7 to 21 ng by in situ assay; assay type: tissue-based; outline: as §1
[5] = Retardation factor of the compound using EtOAc-pyridine-AcOH-H2O at ratio of 60:20:6:11 as solvent system by thin layer chromatography; assay type: physicochemical
[6] = Retardation factor of the compound using 1-butanol-AcOH-H2O at ratio of 4:1:1 as solvent system by thin layer chromatography; assay type: physicochemical
[7] = Retardation factor of the compound using EtOAc-pyridine-AcOH-H2O at ratio of 120:20:6:11 as solvent system by thin layer chromatography; assay type: physicochemical
Cavia porcellus [8] = organism: Cavia porcellus; assay: Agonist activity at cholecystokinin receptor in NIH guinea pig assessed as gall bladder contraction at 7 ng by in situ assay; assay type: tissue-based; outline: as §1

Compound: CSCC[C@H](NC(=O)[C@H](COS(=O)(=O)O)NC(=O)OC(C)(C)C)C(=O)NCC(=O)N[C@@H](Cc1c[nH]c2ccccc12)C(=O)N[C@@H](CCSC)C(=O)N[C@@H](CC(=O)O)C(=O)N[C@@H](Cc1ccccc1)C(N)=O
- Activity (Cavia porcellus [1]): Active
- Activity (Cavia porcellus [2]): Active

Compound: CSCC[C@H](NC(=O)[C@H](Cc1ccc(OS(=O)(=O)O)cc1)NC(=O)[C@@H](N)CC(=O)O)C(=O)NCC(=O)N[C@@H](Cc1c[nH]c2ccccc12)C(=O)N[C@@H](CCSC)C(=O)N[C@@H](CC(=O)O)C(=O)N[C@@H](Cc1ccccc1)C(N)=O
- Activity (Cavia porcellus [3]): Active

Compound: CSCC[C@H](NC(=O)[C@H](CCCCOS(=O)(=O)O)NC(=O)OC(C)(C)C)C(=O)NCC(=O)N[C@@H](Cc1c[nH]c2ccccc12)C(=O)N[C@@H](CCSC)C(=O)N[C@@H](CC(=O)O)C(=O)N[C@@H](Cc1ccccc1)C(N)=O (Boc-[X1]MGWMDF-NH2)
- Activity (Cavia porcellus [4]): Active
- Rf [5]: 0.31
- Rf [6]: 0.55
- Activity (Cavia porcellus [2]): Active
- Rf [7]: 0.19

Compound: CSCC[C@H](NC(=O)[C@H](Cc1ccc(OS(=O)(=O)O)cc1)NC(=O)OC(C)(C)C)C(=O)NCC(=O)N[C@@H](Cc1c[nH]c2ccccc12)C(=O)N[C@@H](CCSC)C(=O)N[C@@H](CC(=O)O)C(=O)N[C@@H](Cc1ccccc1)C(N)=O (Boc-[sY]MGWMDF-NH2)
- Activity (Cavia porcellus [8]): Active
- Activity (Cavia porcellus [2]): Active
